Activity calls are given as the source filed them. No cut-off for these calls is given here.
Assays:
[1] = system: Bel-7402; experiment: Cytotoxicity against human Bel-7402 cells after 96 hrs by MTT assay; assay type: functional, cell-based; details: Bel-7402, 96 h
Procedure, shortened: (§1)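 Cells grown in RPMI1640 with 10% FBS, 100 units/mL penicillin and 100 µg/mL streptomycin, at 37 °C in humidified 5% CO2. Seeded at 1200 cells/well; compounds added after 24 h at five concentrations (final DMSO 0.1%), triplicate wells.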

[2] = system: BGC-823; experiment: Cytotoxicity against human BGC-823 cells after 96 hrs by MTT assay; assay type: functional, cell-based; details: BGC-823, 96 h; procedure, shortened: as §1
[3] = system: A549; experiment: Cytotoxicity against human A549 cells after 96 hrs by MTT assay; assay type: functional, cell-based; details: A549, 96 h; procedure, shortened: as §1
[4] = system: HCT-8; experiment: Cytotoxicity against human HCT8 cells after 96 hrs by MTT assay; assay type: functional, cell-based; details: HCT-8, 96 h; procedure, shortened: as §1
[5] = system: A2780; experiment: Cytotoxicity against human A2780 cells after 96 hrs by MTT assay; assay type: functional, cell-based; details: A2780, 96 h; procedure, shortened: as §1
[6] = biological target: Prothrombin (Homo sapiens) (UniProt P00734); experiment: Inhibition of thrombin at 50 uM
[7] = biological target: T1, Tyrosine-protein phosphatase non-receptor type 1 (Homo sapiens) (UniProt P18031); experiment: Inhibition of PTP1B at 50 uM
T1 sequence (whole entry): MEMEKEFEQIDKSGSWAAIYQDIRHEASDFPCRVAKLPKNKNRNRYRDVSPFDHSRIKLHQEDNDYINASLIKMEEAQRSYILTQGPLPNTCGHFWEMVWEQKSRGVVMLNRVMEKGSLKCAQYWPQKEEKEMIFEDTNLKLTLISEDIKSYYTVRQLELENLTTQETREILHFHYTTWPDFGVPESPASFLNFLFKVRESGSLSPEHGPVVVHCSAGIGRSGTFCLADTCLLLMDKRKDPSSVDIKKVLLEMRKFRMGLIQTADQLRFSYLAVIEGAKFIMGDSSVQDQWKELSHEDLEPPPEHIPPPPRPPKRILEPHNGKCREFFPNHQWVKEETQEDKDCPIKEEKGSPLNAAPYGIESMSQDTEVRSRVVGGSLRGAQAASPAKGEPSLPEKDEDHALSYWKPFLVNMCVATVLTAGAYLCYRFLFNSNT

Row | Structure (SMILES) | IC50 [1] | IC50 [2] | IC50 [3] | IC50 [4] | IC50 [5] | Activity [6] | Activity [7]
1 | CC[C@@]1(O)C(=O)OCc2c1cc1n(c2=O)Cc2cc3c(CN(C)C)c(O)ccc3nc2-1 [TOPOTECAN] | 1400 nM | 3800 nM | 3500 nM | 1200 nM | 1200 nM | – | –
2 | COc1cc(O[C@@H]2O[C@H](CO)[C@@H](O)[C@H](O)[C@H]2O)cc(OC)c1O [KOABURASIDE] | > 10 µg/mL | > 10 µg/mL | > 10 µg/mL | > 10 µg/mL | > 10 µg/mL | inactive | inactive
3 | CCCCCCCC/C=C\CCCCCCCc1cc(O)cc(O)c1 | 1070 nM | 1430 nM | 460 nM | 780 nM | 1060 nM | inactive | inactive
4 | CCCCCCCCCCCCCC1=C(O)C(=O)C=C(O)C1=O [Rapanone] | 1460 nM | 1890 nM | 1580 nM | 1520 nM | 1820 nM | inactive | inactive
5 | CC[C@H](CC[C@@H](C)[C@H]1CC[C@H]2[C@@H]3CC=C4C[C@@H](O[C@@H]5O[C@H](CO)[C@@H](O)[C@H](O)[C@H]5O)CC[C@]4(C)[C@H]3CC[C@]12C)C(C)C [SITOGLUSIDE] | > 10 µg/mL | > 10 µg/mL | > 10 µg/mL | > 10 µg/mL | > 10 µg/mL | inactive | inactive
6 | CCCCCCCCCCCCCC1=C(O)C(=O)C=C(NCCCC(=O)O)C1=O | > 10 µg/mL | > 10 µg/mL | > 10 µg/mL | > 10 µg/mL | > 10 µg/mL | inactive | inactive
7 | CCCCC/C=C\C/C=C\CCCCCCCc1cc(O)cc(O)c1 | 1910 nM | 1790 nM | 1420 nM | 1540 nM | 1570 nM | inactive | inactive
8 | COc1cc([C@H]2c3c(cc(OC)c(O)c3OC)C[C@@H](CO)[C@@H]2CO[C@@H]2O[C@H](CO)[C@@H](O)[C@H](O)[C@H]2O)cc(OC)c1O | > 10 µg/mL | > 10 µg/mL | > 10 µg/mL | > 10 µg/mL | > 10 µg/mL | inactive | inactive
9 | CCCCCc1cc(O)cc(OC)c1 | > 10 µg/mL | > 10 µg/mL | > 10 µg/mL | > 10 µg/mL | > 10 µg/mL | inactive | inactive
10 | CCCCCCCCCCCCCCCc1cc(O)cc(O)c1 [CARDOL] | 1930 nM | 1740 nM | 1430 nM | 1480 nM | 1310 nM | inactive | inactive
11 | CCCCCCCCCCCCCC1=C(O)/C(=C2\C(=O)Oc3c2cc(O)c(O)c3CCCCCCCCCCCCC)OC1=O | > 10 µg/mL | > 10 µg/mL | > 10 µg/mL | > 10 µg/mL | > 10 µg/mL | inactive | inactive
12 | Oc1cc(O)c2c(c1)O[C@H](c1ccc(O)c(O)c1)[C@@H](O)C2 [CIANIDANOL] | > 10 µg/mL | > 10 µg/mL | > 10 µg/mL | > 10 µg/mL | > 10 µg/mL | inactive | inactive
13 | CC[C@H](CC[C@@H](C)[C@H]1CC[C@H]2[C@@H]3CC=C4C[C@@H](O)CC[C@]4(C)[C@H]3CC[C@]12C)C(C)C [BETA-SITOSTEROL] | > 10 µg/mL | > 10 µg/mL | > 10 µg/mL | > 10 µg/mL | > 10 µg/mL | inactive | inactive
14 | COc1cc(O)cc(OC)c1O[C@@H]1O[C@H](CO)[C@@H](O)[C@H](O)[C@H]1O [LEONURISIDE] | > 10 µg/mL | > 10 µg/mL | > 10 µg/mL | > 10 µg/mL | > 10 µg/mL | inactive | inactive

— ChEMBL document CHEMBL1158112, “A nitrogen-containing 3-alkyl-1,4-benzoquinone and a gomphilactone derivative from Embelia ribes” (J Nat Prod, 2006)
